Data taken from publication PMC4408243 (Biochimica et biophysica acta, 2015).
Changes are numbered by the printed parent chain. Values joined by “and” are separate entries in the source; they are usually repeats but may differ in a detail not shown here. Equal values may be shown once. Marks after values point to notes of the source that are not given here. Each block holds one compound with its values, some of them ahead of it.

Key:
[1] = molecular target: T1, rat FABP1 (Rattus norvegicus, UniProt P02692); experiment: NBD-cholesterol fluorescence binding assay
T1 sequence (P02692 1-127): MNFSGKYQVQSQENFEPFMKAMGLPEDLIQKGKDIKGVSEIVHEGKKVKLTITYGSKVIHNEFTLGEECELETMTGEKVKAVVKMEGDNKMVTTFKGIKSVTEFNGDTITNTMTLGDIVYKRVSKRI
Outline: (§1)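 Recombinant FABP1 was titrated into NBD-cholesterol held at 20 nM, below its critical micellar concentration; human proteins ran 0–3.6 μM. Excitation was 490 nm and emission spectra were taken at 515–600 nm, 24°C. Emission maxima came from spectral analysis. Kd and Bmax were obtained by fitting the binding curve to a hyperbola. Data are mean ± SE, n = 3–5.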

[2] = molecular target: T2, human WT FABP1 T94T (Homo sapiens, UniProt P07148); experiment: NBD-cholesterol fluorescence binding assay
T2 sequence (P07148 1-127): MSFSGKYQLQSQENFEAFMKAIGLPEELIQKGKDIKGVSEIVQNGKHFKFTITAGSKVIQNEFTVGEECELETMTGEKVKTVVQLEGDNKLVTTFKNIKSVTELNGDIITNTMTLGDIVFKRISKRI
Outline: as §1

[3] = molecular target: T3, human FABP1 T94A variant (Homo sapiens, UniProt P07148, T94A); experiment: NBD-cholesterol fluorescence binding assay
T3 sequence (P07148 1-127 T94A): T2 sequence (P07148 1-127) with T94A
Outline: as §1

[4] = molecular target: T1, rat FABP1; experiment: Isothermal titration calorimetry; assay type: binding
[5] = molecular target: T4, human WT FABP1 (Homo sapiens, UniProt P07148); experiment: Isothermal titration calorimetry; assay type: binding
T4 sequence (P07148 1-127): T2 sequence (P07148 1-127)

[6] = molecular target: T5, human T94A variant FABP1 (Homo sapiens, UniProt P07148, T94A); experiment: Isothermal titration calorimetry; assay type: binding
T5 sequence (P07148 1-127 T94A): T2 sequence (P07148 1-127) with T94A

[7] = aqueous; cited from earlier work
[8] = NBD-cholesterol 20nM bound to protein, excitation 490 nm, 24°C
[9] = NBD-cholesterol 20nM, FABP1 0–3.6 μM, hyperbola fit
[10] = NBD-cholesterol 20nM, FABP1 0–3.6 μM, hyperbola fit, 24°C

Emission max [1, 8]: 540.7 ± 0.7 nm | Bmax (fluorescence intensity at saturation) [1, 9]: 68.2 ± 7.1 A.U. | Kd [1, 10]: 480 ± 120 nM | Emission max [2, 8]: 544 nm and 543.9 ± 0.5 ^d nm | Bmax (fluorescence intensity at saturation) [2, 9]: 72.4 ± 7.7 A.U. | Kd [2, 10]: 1770 ± 430 nM | blue shift of emission maximum, bound versus aqueous buffer ([2]; normalized spectra): ~21 nm | fold higher affinity for NBD-cholesterol than WT [3]: more than 3 fold | fold lower Kd than WT FABP1 T94T [3]: 3.5 fold | maximal fluorescence intensity lower than when bound to WT FABP1 T94T [3]: ~40% | shift of maximum emission, T94A variant compared to WT FABP1 T94T [3]: 5 nm | Emission max [3, 8]: 549 nm and 548.9 ± 1.0 ^d, ^e nm | Bmax (fluorescence intensity at saturation) [3, 9]: 43.4 ± 3.3 ^d, ^e A.U. | Kd [3, 10]: 510 ± 150 nM
SMILES: C[C@H](CNc1ccc([N+](=O)[O-])c2nonc12)[C@H]1CC[C@H]2[C@@H]3CC=C4C[C@@H](O)CC[C@]4(C)[C@H]3CC[C@]12C [NBD-cholesterol, 22-(N-(7-nitrobenz-2-oxa-1,3-diazol-4-yl)-amino)-23, 24-bisnor-5-cholen-3β-ol]

Kd [4]: 600 ± 200 nM | TΔS ([4]; ITC, 25 °C, pH 8.0): 25 ± 3 kJ/mol | n, binding stoichiometry ([4]; ITC, 25 °C, pH 8.0): 0.9 ± 0.1 mol/mol | ΔG, Gibbs free energy change ([4]; ITC, 25 °C, pH 8.0): -41 ± 2 kJ/mol | ΔH, enthalpy change ([4]; ITC, 25 °C, pH 8.0): -15 ± 1 kJ/mol | Kd [5]: 1300 ± 400 nM | TΔS ([5]; ITC, 25 °C, pH 8.0): 21 ± 2 kJ/mol | n, binding stoichiometry ([5]; ITC, 25 °C, pH 8.0): 0.8 ± 0.2 mol/mol | ΔG, Gibbs free energy change ([5]; ITC, 25 °C, pH 8.0): -38 ± 3 kJ/mol | ΔH, enthalpy change ([5]; ITC, 25 °C, pH 8.0): -17 ± 2 kJ/mol | Kd [6]: 500 ± 100 nM | TΔS ([6]; ITC, 25 °C, pH 8.0): 22 ± 1 kJ/mol | n, binding stoichiometry ([6]; ITC, 25 °C, pH 8.0): 0.7 ± 0.2 mol/mol | ΔG, Gibbs free energy change ([6]; ITC, 25 °C, pH 8.0): -45 ± 3 kJ/mol | ΔH, enthalpy change ([6]; ITC, 25 °C, pH 8.0): −23 ± 4 ^b kJ/mol | fold higher cholesterol-binding affinity than WT FABP1 T94T ([6]; NBD-cholesterol fluorescence and cholesterol ITC binding assays): 3 fold
SMILES: CC(C)CCC[C@@H](C)[C@H]1CC[C@H]2[C@@H]3CC=C4C[C@@H](O)CC[C@]4(C)[C@H]3CC[C@]12C [cholesterol]
critical micellar concentration [7]: ~30 nM
